Experimental findings from ChEMBL document CHEMBL4014308, “Amphiphilic Tobramycin-Lysine Conjugates Sensitize Multidrug Resistant Gram-Negative Bacteria to Rifampicin and Minocycline” (J Med Chem, 2017) are described below.

Holding throughout (type): functional
For experiment [1], the system named is Pseudomonas aeruginosa. Kind of experiment: Antibacterial activity against multidrug/extremely drug-resistant/colistin-resistant Pseudomonas aeruginosa isolate 101243 after 18 hrs by microtiter dilution assay. In outline: (§1)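 Broth microdilution following CLSI guidelines. An overnight culture was adjusted to 0.5 McFarland in saline, then diluted 1:50 in Mueller-Hinton broth. This inoculum was added in equal volume to 2-fold serial dilutions of agent in MHB and incubated 18 h at 37 °C. MIC was the lowest concentration with no visible growth.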

Experiment [2] has as its system Pseudomonas aeruginosa. Kind of experiment: Induction of outer membrane permeabilization in Pseudomonas aeruginosa PAO1 at 32 ug/ml after 30 mins by CFDASE staining based fluorescence assay. A digest of the protocol: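 Log-phase PAO1 washed in PBS, brought to OD600 0.5 and loaded with 100 µM CFDASE for 30 min at 37 °C, then washed. Cells were exposed to agent for 30 min at 37 °C and supernatant fluorescence read at 488/520 nm. Untreated cells were subtracted; 1% Triton X-100 served as positive control.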

Experiment [3] has as its system Pseudomonas aeruginosa. Kind of experiment: Antibacterial activity against Pseudomonas aeruginosa PAO1 after 18 hrs by microtiter dilution assay. In outline:
as §1

Experiment [4] has as its system Pseudomonas aeruginosa. Kind of experiment: Antibacterial activity against multidrug/extremely drug-resistant/colistin-susceptible Pseudomonas aeruginosa isolate 101885 after 18 hrs by microtiter dilution assay. A digest of the protocol: as §1
In experiment [5] the test system is Pseudomonas aeruginosa. Kind of experiment: Antibacterial activity against multidrug/extremely drug-resistant/colistin-susceptible Pseudomonas aeruginosa isolate P264-104354 after 18 hrs by microtiter dilution assay. A digest of the protocol:
as §1

Experiment [6] relates to Pseudomonas aeruginosa. Kind of experiment: Antibacterial activity against multidrug/extremely drug-resistant/colistin-susceptible Pseudomonas aeruginosa isolate 100036 after 18 hrs by microtiter dilution assay. A digest of the protocol: as §1
Experiment [7] relates to Pseudomonas aeruginosa. The experiment in a line: Potentiation of rifampicin-induced antibacterial activity against Pseudomonas aeruginosa PAO1 at 4 ug/ml after 18 hrs by checkerboard assay. A digest of the protocol: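 Checkerboard in MHB with a 10 × 7 matrix: antibiotic serially diluted along one axis, adjuvant along the other. Inoculum was a 1:50 dilution of a 0.5 McFarland suspension, incubated 18 h at 37 °C and read on a plate reader. Each FIC is the concentration in a no-growth well divided by the MIC alone; FIC index is their sum, with ≤0.5 taken as synergy.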

For experiment [8], the system named is Pseudomonas aeruginosa. The experiment in a line: Antibacterial activity against multidrug/extremely drug-resistant/colistin-resistant Pseudomonas aeruginosa isolate 91433 after 18 hrs by microtiter dilution assay. In outline:
as §1

Experiment [9] has as its system Pseudomonas aeruginosa. Kind of experiment: Antibacterial activity against multidrug/extremely drug-resistant/colistin-susceptible Pseudomonas aeruginosa isolate P259-96918 after 18 hrs by microtiter dilution assay. A digest of the protocol:
as §1

Experiment [10] has as its system Pseudomonas aeruginosa. The experiment in a line: Disruption of proton motive force in Pseudomonas aeruginosa PAO1 cytoplasmic membrane assessed as repression of bacterial swimming motility at sub-MIC after 20 hrs. A digest of the protocol:
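Swim plates of 0.3% agar with tryptone 5 g/L and NaCl 2.5 g/L, agent mixed into the medium and plates dried 2 h. PAO1 at 1.0 McFarland in 0.85% saline was point-inoculated at the center, and plates incubated 20 h at 37 °C before swim diameter was imaged.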

Experiment [11] deals with Pseudomonas aeruginosa. Kind of experiment: Induction of cytoplasmic membrane depolarization in Pseudomonas aeruginosa PAO1 up to 300 secs by diSC3-5 staining based fluorescence assay. In outline: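 Mid-log PAO1 washed in 5 mM HEPES pH 7.4 with 20 mM glucose and resuspended to OD600 0.05. Cells were loaded with 0.2 mM EDTA and 0.4 µM diSC3-5 for 2 h at 37 °C in the dark, then equilibrated with 100 mM KCl for 30 min. Agent was added and fluorescence followed at 622/670 nm; agents tested at 32 µg/mL.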

Experiment [12] relates to Pseudomonas aeruginosa. The experiment in a line: Antibacterial activity against Pseudomonas aeruginosa PAO1 assessed as ratio of MIC after 25 serial passages to MIC before 25 serial passages by microtiter dilution assay. In outline:
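Sequential passaging of wild-type PAO1 with single drugs or drug combinations. MIC was tested in MHB for 18 h. Cells from the well at half the MIC were adjusted to 0.5 McFarland in saline, diluted 1:50 in fresh MHB and used for the next MIC test. This was repeated for 25 passages, and the fold change in MIC was plotted against passage number.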

For experiment [13], the system named is Pseudomonas aeruginosa. The experiment in a line: Antibacterial activity against multidrug/extremely drug-resistant/colistin-susceptible Pseudomonas aeruginosa isolate P262-101856 after 18 hrs by microtiter dilution assay. In outline: as §1
The subject of experiment [14] is Pseudomonas aeruginosa. Kind of experiment: Potentiation of novobiocin-induced antibacterial activity against Pseudomonas aeruginosa PAO1 at 4 ug/ml after 18 hrs by checkerboard assay.

Calls of active or inactive are those of the source. The calls are words filed in the database; no cut-off is given here. A value given as a limit tells only on which side of the number the result lay.

Take COLISTIN: the MIC in experiment [1] was greater than 1020 µg/mL; in experiment [3], 1 µg/mL; in experiment [4], 0.5 µg/mL; in [5] it was 4 µg/mL; in [6], 2 µg/mL; in experiment [8], 4 µg/mL. Also, the values for the MIC in [9] and in experiment [13] were 0.5 µg/mL and 2 µg/mL, respectively. Besides, the result in experiment [2], in [7], in experiment [10] and in [14] was Active. Also, the Activity result in experiment [11] was “Dose-dependent effect”. Also, the Ratio in experiment [12] was 1024.
